# Where two headings read alike, the source gives them in different places.
# How the values were obtained:
# [1] = system: HCT-116 (human colorectal carcinoma); test: MTT cytotoxicity assay, HCT-116; format: cell-based; settings: for IC50: read-out: IC50 (µM) ± SD HCT-116; for Therapeutic index (TI) HCT-116: TI = IC50 against normal cells (RPE-1)/IC50 against cancer cells (HCT-116)
# Procedure, shortened: (§1)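 Cells were kept in DMEM with 10% heat-inactivated FBS and penicillin/streptomycin at 37 °C under 5% CO2. MTT (2.5 mg mL−1) was added for 4 h, formazan dissolved in DMSO and A570 read. Viability is % of untreated control. Triplicates were repeated on three days; mean ± SD; IC50 by probit analysis.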
# [2] = system: MCF-7 (human breast adenocarcinoma); test: MTT cytotoxicity assay, MCF-7; format: cell-based; settings: for IC50: read-out: IC50 (µM) ± SD MCF-7; for Therapeutic index (TI) MCF-7: TI = IC50 against normal cells (RPE-1)/IC50 against cancer cells (MCF-7)
# Procedure, shortened: as §1
# [3] = system: RPE-1 (human normal Retina pigmented epithelium); test: MTT cytotoxicity assay, RPE-1 normal cells; format: cell-based; settings: read-out: IC50 (µM) ± SD RPE-1
# Procedure, shortened: as §1
# MCF-7 cells [4] = test: Apoptosis quantification by flow cytometry; format: cell-based, human; settings: MCF-7, treated at IC50 (2: 18.7 µM; 14: 15.6 µM), 24 h; for apoptosis percentage, early apoptosis: control 1.84 ± 0.63; for apoptosis percentage, late apoptosis: control 2.94 ± 0.5%
# MCF-7 cells [5] = test: Apoptosis detection by fluorescent Hoechst 33258 staining; format: cell-based, human; settings: MCF-7, treated at IC50 (2: 18.7 µM; 14: 15.6 µM), 24 h
# [6] = MTT assay, 48 h, normal RPE-1 cells
SMILES,"IC50 ([1]; Homo sapiens, HCT-116, 48 h) [µM]",Therapeutic index (TI) HCT-116 [1],"IC50 ([2]; Homo sapiens, MCF7, 48 h) [µM]",Therapeutic index (TI) MCF-7 [2],"IC50 ([3]; Homo sapiens, RPE-1, 48 h) [µM]","apoptosis percentage, early apoptosis (MCF-7 cells [4]) [%]","apoptosis percentage, late apoptosis (MCF-7 cells [4]) [%]",Nuclear morphological changes (Hoechst 33258) (MCF-7 cells [5]),"IC50 ([1]; MTT assay, 48 h, HCT-116) [µM]","IC50 ([2]; MTT assay, 48 h, MCF-7) [µM]","IC50 [3, 6] [µM]"
"CSc1nc(N)n(-c2ccc(C(=O)O)cc2)n1 [Compound 1, 4-(5-Amino-3-(methylthio)-1H-1,2,4-triazol-1-yl)benzoic acid]",41.8 ± 6.5,1.5,32.9 ± 5.3,1.9,61 ± 13.9,–,–,–,–,–,–
"Nc1nc(Oc2ccccc2)nn1-c1ccc(C(=O)O)cc1 [Compound 2, 4-(5-Amino-3-phenoxy-1H-1,2,4-triazol-1-yl)benzoic acid]",25.7 ± 4.1,2.4,18.7 ± 3.5,3.3,61.2 ± 10.9,17.82 ± 1.30,24.91 ± 1.98,DNA fragmentation and typical marks of apoptosis are evident,–,–,–
"CSc1nc(/N=C/c2cc(C)ccc2O)n(-c2ccc(C(=O)O)cc2)n1 [Compound 3, (E)-4-(5-((2-Hydroxy-5-methylbenzylidene)amino)-3-(methylthio)-1H-1,2,4-triazol-1-yl)benzoic acid]",36 ± 6.1,1.2,23.9 ± 1.6,1.8,43.9 ± 10.5,–,–,–,–,–,–
"COc1ccc(O)c(/C=N/c2nc(SC)nn2-c2ccc(C(=O)O)cc2)c1 [Compound 4, (E)-4-(5-((2-Hydroxy-5-methoxybenzylidene)amino)-3-(methylthio)-1H-1,2,4-triazol-1-yl)benzoic acid]",35.2 ± 5.2,1.6,27.3 ± 4.2,2.0,55.3 ± 11.1,–,–,–,–,–,–
"CSc1nc(/N=C/c2cc([N+](=O)[O-])ccc2O)n(-c2ccc(C(=O)O)cc2)n1 [Compound 5, (E)-4-(5-((2-Hydroxy-5-nitrobenzylidene)amino)-3-(methylthio)-1H-1,2,4-triazol-1-yl)benzoic acid]",24 ± 4.5,2.5,20 ± 4.1,3.0,60.2 ± 12.8,–,–,–,–,–,–
"CSc1nc(/N=C/c2cc(Br)ccc2O)n(-c2ccc(C(=O)O)cc2)n1 [Compound 6, (E)-4-(5-((5-Bromo-2-hydroxybenzylidene)amino)-3-(methylthio)-1H-1,2,4-triazol-1-yl)benzoic acid]",37.6 ± 6.4,1.6,31.3 ± 5.1,1.9,59.4 ± 11.7,–,–,–,–,–,–
"COc1cc(/C=N/c2nc(SC)nn2-c2ccc(C(=O)O)cc2)ccc1O [Compound 7, (E)-4-(5-((4-Hydroxy-3-methoxybenzylidene)amino)-3-(methylthio)-1H-1,2,4-triazol-1-yl)benzoic acid]",29.8 ± 4.2,2.1,29.4 ± 5.3,2.1,61.1 ± 12.5,–,–,–,–,–,–
"CSc1nc(/N=C/c2cccc(O)c2)n(-c2ccc(C(=O)O)cc2)n1 [Compound 8, (E)-4-(5-((3-Hydroxybenzylidene)amino)-3-(methylthio)-1H-1,2,4-triazol-1-yl)benzoic acid]",34.6 ± 6.1,2.0,31.2 ± 5.6,2.2,70.1 ± 15.3,–,–,–,–,–,–
"CSc1nc(/N=C/c2ccc(O)cc2)n(-c2ccc(C(=O)O)cc2)n1 [Compound 9, (E)-4-(5-((4-Hydroxybenzylidene)amino)-3-(methylthio)-1H-1,2,4-triazol-1-yl)benzoic acid]",39.1 ± 5.6,1.7,34.8 ± 5.5,2.0,68 ± 16.7,–,–,–,–,–,–
"Cc1ccc(O)c(/C=N/c2nc(Oc3ccccc3)nn2-c2ccc(C(=O)O)cc2)c1 [Compound 10, (E)-4-(5-((2-Hydroxy-5-methylbenzylidene)amino)-3-phenoxy-1H-1,2,4-triazol-1-yl)benzoic acid]",33.7 ± 5.2,2.2,30.3 ± 5.3,2.4,74 ± 16.5,–,–,–,–,–,–
"COc1ccc(O)c(/C=N/c2nc(Oc3ccccc3)nn2-c2ccc(C(=O)O)cc2)c1 [Compound 11, (E)-4-(5-((2-Hydroxy-5-methoxybenzylidene)amino)-3-phenoxy-1H-1,2,4-triazol-1-yl)benzoic acid]",33.1 ± 4.4,1.8,27.5 ± 4.1,2.1,58.5 ± 10.7,–,–,–,–,–,–
"O=C(O)c1ccc(-n2nc(Oc3ccccc3)nc2/N=C/c2cc([N+](=O)[O-])ccc2O)cc1 [Compound 12, (E)-4-(5-((2-Hydroxy-5-nitrobenzylidene)amino)-3-phenoxy-1H-1,2,4-triazol-1-yl)benzoic acid]",26.8 ± 4.5,2.3,21.6 ± 3.1,2.9,62.8 ± 13.9,–,–,–,–,–,–
"CSc1nc(NC(=S)NCc2ccccc2)n(-c2ccc(C(=O)O)cc2)n1 [Compound 13, 4-(3-(Methylthio)-5-(3-benzylylthioureido)-1H-1,2,4-triazol-1-yl)benzoic acid]",–,2.1,–,2.7,–,–,–,–,30.1 ± 4.1,23.4 ± 4.6,63.9 ± 13.5
"CSc1nc(NC(=S)NCCc2ccccc2)n(-c2ccc(C(=O)O)cc2)n1 [Compound 14, 4-(3-(Methylthio)-5-(3-phenethylthioureido)-1H-1,2,4-triazol-1-yl)benzoic acid]",28.3 ± 5.2,1.6,15.6 ± 2.2,2.9,45.8 ± 8.9,29.11 ± 1.44,45.47 ± 2.10,DNA fragmentation and typical marks of apoptosis are evident,–,–,–
"O=C(O)c1ccc(-n2nc(Oc3ccccc3)nc2NC(=S)NCc2ccccc2)cc1 [Compound 15, 4-(5-(3-Benzylylthioureido)(3-phenoxy)-1H-1,2,4-triazol-1-yl)benzoic acid]",–,3.8,–,3.8,–,–,–,–,23.9 ± 4.5,24 ± 4.3,91.6 ± 15.9
"COC(=O)c1ccc(-n2nc(SC)nc2N)cc1 [Compound 16, methyl 4-(5-amino-3-(methylthio)-1H-1,2,4-triazol-1-yl)benzoate]",37.3 ± 6.1,1.0,23.4 ± 3.5,1.7,39.1 ± 9.9,–,–,–,–,–,–
"CS(=O)(=O)c1nc(N)n(-c2ccc(C(=O)O)cc2)n1 [Compound 17, 4-(5-amino-3-(methylsulfonyl)-1H-1,2,4-triazol-1-yl) benzoic acid]",34.2 ± 5.2,1.4,21.9 ± 4.2,2.2,48.5 ± 9.8,–,–,–,–,–,–
"COc1cccc2c1C(=O)c1c(O)c3c(c(O)c1C2=O)C[C@@](O)(C(=O)CO)C[C@@H]3O[C@H]1C[C@H](N)[C@H](O)[C@H](C)O1 [Doxorubicin, reference compound]",22.6 ± 3.9,2.8,19.7 ± 3.1,3.3,64 ± 13.2,–,–,–,–,–,–
